TAG inh: inhibitors of triacylglycerol accumulation. H9c2 cells, Nile Red lipid (TAG) fluorescence; cells loaded with 200 µM oleic acid. inhibition, % at 12.5 µM. 230,000 tested, 0.66% active. AID 651582;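 active = pattern-corrected inhibition of lipid staining of at least 50% with the nuclear-stain viability signal not falling by more than 50%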;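 note: 0% = DMSO wells and 100% = triacsin C control wells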
CXCR6 inh: CXCR6 (human) receptor inhibition; CHO-K1 PathHunter CXCR6 beta-arrestin, luminescence; inhibition, % at 20 µM; 360,000 tested, 0.36% active; in the data active = inhibition above about 34%, passing the limit was not always enough;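 note: antagonist mode with CXCL16 agonist at 10 nM final; 0% = 10 nM CXCL16 with DMSO and 100% = unstimulated wells without agonist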
Target sequence (O00574 whole entry, looked up): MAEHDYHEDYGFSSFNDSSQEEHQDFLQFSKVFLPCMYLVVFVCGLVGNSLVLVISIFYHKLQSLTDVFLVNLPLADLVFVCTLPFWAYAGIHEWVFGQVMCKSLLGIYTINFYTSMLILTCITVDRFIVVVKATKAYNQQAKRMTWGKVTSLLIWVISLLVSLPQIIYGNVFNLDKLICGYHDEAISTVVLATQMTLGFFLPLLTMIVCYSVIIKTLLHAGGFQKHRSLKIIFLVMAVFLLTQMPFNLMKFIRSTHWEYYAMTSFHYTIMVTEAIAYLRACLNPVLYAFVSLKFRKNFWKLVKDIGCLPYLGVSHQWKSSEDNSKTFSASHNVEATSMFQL
EBI2 antag: EBI2 (human) antagonism; P32249; EBI2 beta-arrestin recruitment, luminescence, 7a,25-OHC stimulated; inhibition, % at 5 µM; 360,000 tested, 0.81% active; AID 651636; in the data active = inhibition above about 38%;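 note: enzyme fragment complementation signal reports receptor beta-arrestin coupling in cells; 0% = agonist plus DMSO wells and 100% = wells without agonist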
APJ agonist: activates the human apelin receptor APJ; 330,000 tested, 0.11% active; CHO-K1 APJ PathHunter beta-arrestin, luminescence; 0% DMSO wells, 100% apelin; activation, % at 20 µM; P35414;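 active = activation more than six SD over the plate average, tested at 20 µM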;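 note: 0% = DMSO alone and 100% = apelin-13 at 10 nM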
Target sequence (P35414 whole entry, looked up): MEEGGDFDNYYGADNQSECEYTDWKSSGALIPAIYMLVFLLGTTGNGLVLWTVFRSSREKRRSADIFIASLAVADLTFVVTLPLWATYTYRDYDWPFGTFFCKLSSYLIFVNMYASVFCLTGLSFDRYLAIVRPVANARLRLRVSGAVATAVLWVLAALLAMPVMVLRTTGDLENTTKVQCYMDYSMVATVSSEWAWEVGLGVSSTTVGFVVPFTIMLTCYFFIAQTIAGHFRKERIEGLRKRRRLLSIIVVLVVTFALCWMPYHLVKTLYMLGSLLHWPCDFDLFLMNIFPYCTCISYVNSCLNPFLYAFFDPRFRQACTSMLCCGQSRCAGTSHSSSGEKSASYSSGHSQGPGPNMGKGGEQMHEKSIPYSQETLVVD
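Test system: CHO-K1 APJ beta-arrestin complementation cell line. Amount: cell density 1000 per well. Controls: DMSO negative, 10 nM Apelin-13 positive. Signal: luminescent beta-gal fragment complementation, chemiluminescent substrate. Read-out basis: agonist-driven arrestin binding to APJ. Timing: compound stimulation 90 min at 25 °C, detection 60 min.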
APJ antag: antagonists of human APJ apelin receptor. P35414. CHO-K1 APJ beta-arrestin complementation, luminescence. inhibition, % at 20 µM. 330,000 tested, 0.32% active;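 active = inhibition above about 40% at 20 µM, limit read from the data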;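 note: cells challenged with 10 nM apelin-13 agonist together with compound; plate controls were apelin-13 plus DMSO wells for no effect and DMSO wells lacking apelin-13 for full effect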
CCR6 antag: blocks CCL20-driven beta-arrestin recruitment at human CCR6. P51684. CHO-K1 CCR6 PathHunter beta-arrestin, luminescence, CCL20-stimulated. inhibition, % at 20 µM. 340,000 tested, 0.49% active;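 active = compounds whose inhibition of the agonist-driven luminescence signal at 20 µM reaches about 50%, limit read from the data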;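 note: cells stimulated with CCL20 at 14 nM final; plate controls were DMSO with CCL20 for no effect and DMSO without agonist for full effect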
EBI2 antag conf: confirmation of human EBI2 receptor antagonists | AID 651997 | shares compounds with EBI2 antag | EBI2 beta-arrestin luminescence, 7a,25-OHC antagonism | inhibition, % at 5 µM | 2,400 tested, 29% active;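 active = inhibition of at least 50%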
EBI2 agonist: EBI2 agonism counter-screen; 2,400 tested, under 10 active; shares compounds with EBI2 antag; EBI2-expressing cells, agonist mode, luminescence, 60 min; 0% vehicle, 100% 7α,25-dihydroxycholesterol control; activation, % at 5 µM;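 active = activation of at least 50%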
bGal cs: counter-screen for EBI2 antagonists: E. coli beta-galactosidase inhibition; shares compounds with EBI2 antag; inhibition, % at 5 µM; purified beta-galactosidase, luminescent Galacton Star, 15 min; AID 652176; 2,400 tested, 1% active;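 active = replicate-average signal at least 3 plate SD below neutral wells, shown as high inhibition, flagging enzyme-inhibiting false positives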;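 note: 0% = DMSO wells with enzyme and 100% = wells lacking enzyme; higher means stronger loss of beta-gal luminescence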
The depositor's hits bear a star; · = no result shown. Rows were chosen to be rich in hits. Some 1.9% of all compounds tested hit in one or more screens of this group.

SMILES | TAG inh | CXCR6 inh | EBI2 antag | APJ agonist | APJ antag | CCR6 antag | EBI2 antag conf | EBI2 agonist | bGal cs
CCCCCCSc1ccc(-c2nc3ccc(C)cn3c2NCc2ccccc2)cc1OC | 7 | 20 | 72* | -9 | -3 | 43 | 44 | 1 | 2
O=C(COc1ccc(Br)cc1F)N1CCN(c2ncccn2)CC1 | 1 | 3 | 46* | -2 | 6 | 1 | 27 | 0 | 6
COc1ccc(Nc2ccc(Nc3ccc(OC)cc3)nn2)cc1 | · | -6 | 69* | 5 | 6 | 13 | 31 | 1 | -10
Cc1nc(N2CCN(Cc3ccc4c(c3)OCO4)CC2)c2cc(-c3ccccc3)sc2n1 | -10 | 12 | 38* | -4 | -11 | 14 | 13 | 1 | 5
O=C(OCC(=O)c1ccccc1Br)c1ccccn1 | -1 | 2 | -20 | -5 | 2 | -5 | · | · | ·
NS(=O)(=O)c1ccc(CCNC(=O)CCNC(=O)c2ccco2)cc1 | · | 2 | 5 | 0 | 2 | 6 | · | · | ·
CC(=C/c1ccco1)/C=N/NC(=O)CSc1nnc(SCc2ccc(C)cc2)s1 | -16 | 8 | 59* | 0 | -33 | -15 | 20 | -1 | -9
O=C(N/N=C/c1cccc(OCc2ccccc2)c1)c1ccc(Br)cc1 | · | -9 | 36* | 0 | -14 | 2 | 23 | 1 | 6
CCN1C[C@@H]2[C@@H]3C(=O)N(C)C(=O)[C@@H]3[C@](Cc3ccccc3)(C1=O)N2C(=O)c1ccc(Br)cc1 | 0 | -2 | 1 | · | · | 5 | · | · | ·
C=CCN1C(=O)NC(c2ccc(OC)cc2)(C(F)(F)F)S/C1=C(\C#N)c1nnc(N2CCOCC2)n1-c1ccccc1 (centres undefined) | · | -2 | 68* | -4 | -7 | -3 | 69* | 0 | 6
COc1ccc(N2CCN(C(=O)c3csc4ccccc34)CC2)cc1 | · | -2 | 53* | -4 | 9 | 15 | 39 | 0 | 10
CCCCNC(=O)c1onc(CSc2ccncc2)c1C(=O)NCCCC | -4 | -1 | 12 | 4 | 1 | 13 | · | · | ·
Cc1ccc(C2=NNC(=O)C(c3ccc(Cl)cc3)C2)cc1 (centres undefined) | 5 | 4 | 53* | 0 | -11 | 18 | 40 | 0 | 9
CCc1cccc(OCC2Cn3c(nc4c3c(=O)[nH]c(=O)n4C)O2)c1 (centres undefined) | · | 7 | -9 | -3 | 1 | 0 | · | · | ·
O=C(NCc1ccccc1)c1ccc(CN2CCC(Cc3ccccc3)CC2)cc1 | · | 5 | 50* | -4 | 1 | 8 | 19 | 0 | 0
O=C(CSc1nnc(SCc2ccc(Cl)cc2)s1)N/N=C/c1ccc(Cl)cc1Cl | -2 | -10 | 52* | -3 | -12 | -7 | 10 | 1 | 3
CCc1nc2ccc(C(=O)NCCCN3CCCC3=O)cn2c1N(C)Cc1ccc(OC)cc1 | 11 | 4 | -1 | · | · | · | · | · | ·
O=C(CSc1nnc(Cn2c(=O)sc3ccccc32)n1-c1ccccc1)N1CCOCC1 | · | -2 | 4 | -1 | -4 | -3 | · | · | ·
CC(Oc1ccc(Br)cc1)C(=O)Nc1nnc(C2CC2)s1 (centres undefined) | -19 | -9 | -4 | -5 | 17 | -8 | · | · | ·
O=S(=O)(c1ccc2c(c1)C(=NO)c1cc(S(=O)(=O)N3CCCCC3)ccc1-2)N1CCCCC1 | 159 | 27 | 39 | 13 | 12 | 25 | · | · | ·
CN1CCN(S(=O)(=O)c2ccc(Oc3cccc(C(F)(F)F)c3)nc2)CC1 | 20 | -4 | -6 | 5 | 22 | 0 | · | · | ·
CC(C)c1ccc(N(CC(=O)NC2CCCC2)C(=O)CCC(=O)Nc2nccs2)cc1 | · | -2 | 8 | 0 | -13 | -5 | · | · | ·
O=C(c1cc2cc(Cl)ccc2[nH]1)N1CCN(c2ccc(F)cc2)CC1 | · | -2 | 84* | 1 | -14 | -7 | 75* | -1 | -12
O=C(/C=C/c1ccc(Cl)cc1)NCCSc1ccccc1 | · | 3 | 60* | -7 | 9 | 15 | 31 | 1 | -10
Cc1ccc(-c2noc(CNC(=O)COc3ccccc3C)n2)cc1 | 5 | 6 | -1 | -3 | -37 | -19 | · | · | ·
SMILES | TAG inh | CXCR6 inh | EBI2 antag | APJ agonist | APJ antag | CCR6 antag | EBI2 antag conf | EBI2 agonist | bGal cs
Cc1ccc(C(=O)C=Cc2cccc(C)c2)cc1 | 6 | 7 | 25 | · | · | 27 | · | · | ·
CCCn1c(N)c(C(=O)CSc2nnc(-c3cccs3)n2C2CC2)c(=O)[nH]c1=O | 9 | -9 | 2 | -1 | -8 | -4 | · | · | ·
Cc1ccc(C(=O)NC(C)C2CC3CCC2C3)c(C)c1 (centres undefined) | · | -6 | 2 | -3 | 9 | 10 | · | · | ·
CCCNC(=O)C1(C)CCCN(Cc2ccc(Oc3ccccc3)cc2)C1 (centres undefined) | -12 | 2 | 13 | · | · | · | · | · | ·
CC(=O)OC[C@]1(OC(C)=O)C[C@@]23CC[C@H]4[C@@](C)(CCC[C@@]4(C)C(=O)O)[C@@H]2CC[C@@H]1C3 | -1 | -8 | -16 | -6 | -8 | -7 | · | · | ·
CS(=O)(=O)c1nc(-c2ccccc2)cc(-c2ccccc2)c1C#N | 31 | 10 | 56* | 0 | -26 | 5 | 55* | 0 | 9
CCN1CCN(C(=O)/C=C/c2ccc(C)cc2)CC1 | -19 | 4 | 95* | -9 | -9 | 4 | 84* | 2 | 5
Cc1ccc([N+](=O)[O-])cc1NC(=S)NCCc1ccccc1 | -12 | -13 | 6 | 4 | 21 | 14 | · | · | ·
CCOC(=O)/C(=C\c1ccc(N2CCC(c3ccccc3)=N2)cc1)C(C)=O | -18 | 11 | 48* | · | · | 18 | 53* | 0 | 3
C(=C\c1ccccc1)/CN1CCN(C(c2cccc3ccccc23)c2nnnn2-c2ccc3c(c2)OCCO3)CC1 (centres undefined) | · | 6 | 55* | · | · | · | 22 | 0 | -18
CCn1c(C(=O)OC)cc2c1ccn2-c1ccc(F)cc1 | -29 | 5 | 46* | -4 | 18 | 16 | 20 | -1 | -8
CC1=NN(c2ccc(C)cc2)C(=O)/C1=C\C=C\c1ccccc1 | -17 | 5 | -6 | -1 | 8 | 12 | · | · | ·

Source: PubChem BioAssay
